Data on 6 molecules can be found in ChEMBL document CHEMBL4138156, “Indole and Benzimidazole Bichalcophenes: Synthesis, DNA Binding and Antiparasitic Activity” (Eur J Med Chem, 2018).

The structures appear in SMILES notation. Activity calls are given as the source filed them. No cut-off for these calls is given here.

A short description of series [1]: Binding affinity to poly(dA).poly(dT) DNA minor groove (unknown origin) assessed as positive induced CD signal at DNA:compound molar ratio of 20:2 to 20:10 by CD spectra analysis. The format is nucleic-acid assay. Summed up:
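Poly(dA).poly(dT) at 20 μM was titrated with compound at 25 °C in 10 mM MES, 100 mM NaCl, 1 mM EDTA, pH 7.4. CD spectra were recorded at different compound-to-DNA ratios.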

Series [2] relates to Poly(dA-dT)oligonucleotide. Briefly: Binding affinity to poly(dA-dT)n DNA (unknown origin) assessed as change in melting temperature at 0.3 molar ratio of compound:DNA by spectrophotometric analysis. The format is nucleic-acid assay. Summed up: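 UV thermal melting of poly(dA-dT) in CAC 10 buffer (10 mM cacodylic acid, 1 mM EDTA, 100 mM NaCl, NaOH to pH 7.0) was run in 1 cm quartz cuvettes, ramping at 0.5 °C/min. DNA concentration was set from A260, with 0.3 mol compound per mol DNA and DNA alone as control. ΔTm was taken from the peak of the first-derivative (dA/dT) curves.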

In series [3] the test system is Trypanosoma brucei rhodesiense. Briefly: Antiprotozoal activity against bloodstream forms of Trypanosoma brucei rhodesiense STIB900 infected in NMR1 mouse at 5 mg/kg, ip administered daily for 4 consecutive days starting from day 3 to 6 post infection. The format is functional. The method, boiled down:
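STIB900 acute-stage mouse infection model for T. b. rhodesiense (mimics acute African sleeping sickness). Dosing was 4 × 5 mg/kg i.p. The outcome was scored as cure of infected mice.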

The nature of series [4]: Selectivity index, ratio of IC50 for rat L6 cells to IC50 for Plasmodium falciparum K1 infected in human erythrocytes. The format is toxicity, cell-based. To be noted: read-out: Ratio IC50. The method, boiled down: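 Ratio of IC50 in cultured L6 rat myoblast cells (cytotoxicity) to IC50 in an in vitro viability assay against chloroquine-resistant P. falciparum strain K1. P. falciparum IC50 values are the average of duplicate determinations.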

Regarding `N=C(N)c1ccc2nc(-c3ccc(-c4ccc(C(=N)N)s4)o3)[nH]c2c1`, the outcome in series [1] was Active.
On the same count and under the same terms, to `N=C(N)c1ccc2nc(-c3ccc(-c4ccc(C(=N)N)o4)o3)[nH]c2c1` belongs “Active”.
What is called ΔTm is the shift of the melting midpoint relative to a reference. In the case of `N=C(N)c1ccc2cc(-c3ccc(-c4ccc(C(=N)N)s4)o3)[nH]c2c1`, the ΔTm in series [2] is greater than 30 °C. Besides, in series [3], the outcome was inactive.
Regarding `N=C(N)c1ccc2cc(-c3ccc(-c4ccc(C(=N)N)o4)o3)[nH]c2c1`, the result in series [3] was inactive. For the same molecule, the selectivity ratio in series [4] amounted to 1000. Also, in series [1], the outcome was Active.
Take `N=C(N)c1ccc2nc(-c3ccc(-c4ccc(C(=N)N)s4)s3)[nH]c2c1`: in series [2], the ΔTm was greater than 30 °C. Further, in series [1], the result was Active.
For the molecule `N=C(N)c1ccc2cc(-c3ccc(-c4ccc(C(=N)N)s4)s3)[nH]c2c1`, the ΔTm in series [2] was greater than 30 °C. For the same molecule, in series [3], the outcome was inactive. Besides, the outcome in series [1] was Active.
